Data reported in ChEMBL document CHEMBL3400013, “Synthesis and biological activity evaluation of hydrazone derivatives based on a Tröger's base skeleton” (Bioorg Med Chem, 2015).
Activity calls are given as the source filed them. The calls are words filed in the database; no cut-off is given here.

Tests used:
Nucleic Acid [1] = assay: Binding affinity to DNA (unknown origin) assessed as DNA intercalation by UV-visible spectrophotometry in presence of Zn2+; assay type: nucleic-acid assay
Nucleic Acid [2] = assay: Binding affinity to DNA (unknown origin) assessed as DNA intercalation by UV-visible spectrophotometry in presence of Co2+; assay type: nucleic-acid assay
[3] = Metal chelating activity of the compound assessed as formation of Ca2+ complex by UV-vis spectrometry; assay type: physicochemical
Pichia kudriavzevii = assay: Antifungal activity against Candida crusei up to 200 uM after 24 to 48 hrs by broth microdilution method; assay type: functional, organism-based
[4] = Cytostatic activity against human K562-TAX cells after 72 hrs by MTT assay; assay type: functional, cell-based
Procedure, shortened: (§1)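 Cells were seeded at 25,000–30,000 per well and pre-incubated for 24 h at 37°C in 5% CO2. Four-fold compound dilutions were added in duplicate and incubated for 72 h. MTT was added for 1–4 h, and formazan was dissolved in 10% aq SDS (pH 5.5) overnight at 37°C. OD was read at 540 nm. IC50 came from dose-response curves, mean ± SD of eight independent experiments.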

[5] = Metal chelating activity of the compound assessed as formation of Mn2+ complex by UV-vis spectrometry; assay type: physicochemical
Candida albicans = assay: Antifungal activity against Candida albicans up to 200 uM after 24 to 48 hrs by broth microdilution method; assay type: functional, organism-based
Candida parapsilosis = assay: Antifungal activity against Candida parapsilosis up to 200 uM after 24 to 48 hrs by broth microdilution method; assay type: functional, organism-based
[6] = Metal chelating activity of the compound assessed as formation of Co2+ complex by UV-vis spectrometry; assay type: physicochemical
Staphylococcus aureus [7] = assay: Antimicrobial activity against Staphylococcus aureus CCM 3953 up to 200 uM after 24 to 48 hrs by broth microdilution method; assay type: functional, organism-based
BJ [8] = assay: Selectivity index, ratio of IC50 for human BJ cells to IC50 for human K562-TAX cells; assay type: functional
BJ [9] = assay: Selectivity index, ratio of IC50 for human BJ cells to IC50 for human CEM-DNR cells; assay type: functional
Nucleic Acid [10] = assay: Binding affinity to DNA (unknown origin) assessed as DNA intercalation by UV-visible spectrophotometry in presence of Cu2+; assay type: nucleic-acid assay
Staphylococcus aureus [11] = assay: Antimicrobial activity against methicillin-resistant Staphylococcus aureus MRSA 4591 up to 200 uM after 24 to 48 hrs by broth microdilution method; assay type: functional, organism-based
MRC5 [12] = assay: Selectivity index, ratio of IC50 for human MRC5 cells to IC50 for human K562-TAX cells; assay type: functional
K562 [13] = assay: Selectivity index, ratio of IC50 for human MRC5 cells to IC50 for human K562 cells; assay type: functional
HCT-116 [14] = assay: Selectivity index, ratio of IC50 for human MRC5 cells to IC50 for human HCT116 cells; assay type: functional
[15] = Metal chelating activity of the compound assessed as formation of Fe3+ complex by UV-vis spectrometry; assay type: physicochemical
[16] = Cytostatic activity against human CEM-DNR cells after 72 hrs by MTT assay; assay type: functional, cell-based; procedure, shortened: as §1
K562 [17] = assay: Cytostatic activity against human K562 cells after 72 hrs by MTT assay; assay type: functional, cell-based; settings: K562, 72 h; procedure, shortened: as §1
BJ [18] = assay: Selectivity index, ratio of IC50 for human BJ cells to IC50 for human K562 cells; assay type: functional
Nucleic Acid [19] = assay: Binding affinity to DNA (unknown origin) assessed as DNA intercalation by UV-visible spectrophotometry; assay type: nucleic-acid assay
Nucleic Acid [20] = assay: Binding affinity to DNA (unknown origin) assessed as DNA intercalation by UV-visible spectrophotometry in presence of Ni2+; assay type: nucleic-acid assay
A549 [21] = assay: Selectivity index, ratio of IC50 for human MRC5 cells to IC50 for human A549 cells; assay type: functional
BJ [22] = assay: Selectivity index, ratio of IC50 for human BJ cells to IC50 for human p53-/- HCT116 cells; assay type: functional
A549 [23] = assay: Cytostatic activity against human A549 cells after 72 hrs by MTT assay; assay type: functional, cell-based; settings: A549, 72 h; procedure, shortened: as §1
[24] = Metal chelating activity of the compound assessed as formation of Mg2+ complex by UV-vis spectrometry; assay type: physicochemical
CCRF-CEM = assay: Cytostatic activity against human CCRF-CEM cells after 72 hrs by MTT assay; assay type: functional, cell-based; procedure, shortened: as §1
[25] = Cytostatic activity against human HCT116 cells after 72 hrs by MTT assay; assay type: functional, cell-based; settings: HCT-116, 72 h; procedure, shortened: as §1
MRC5 [26] = assay: Cytostatic activity against human MRC5 cells after 72 hrs by MTT assay; assay type: ADME, cell-based; settings: MRC5, 72 h; procedure, shortened: as §1
Pseudomonas aeruginosa [27] = assay: Antimicrobial activity against multidrug-resistant Pseudomonas aeruginosa A/16575 up to 200 uM after 24 to 48 hrs by broth microdilution method; assay type: functional, organism-based
[28] = Metal chelating activity of the compound assessed as formation of Zn2+ complex by UV-vis spectrometry; assay type: physicochemical
BJ [29] = assay: Selectivity index, ratio of IC50 for human BJ cells to IC50 for human HCT116 cells; assay type: functional
[30] = Metal chelating activity of the compound assessed as formation of Fe2+ complex by UV-vis spectrometry; assay type: physicochemical
[31] = system: Staphylococcus haemolyticus; assay: Antimicrobial activity against methicillin-resistant Staphylococcus haemolyticus A1/16568 up to 200 uM after 24 to 48 hrs by broth microdilution method; assay type: functional, organism-based
BJ [32] = assay: Selectivity index, ratio of IC50 for human BJ cells to IC50 for human CCRF-CEM cells; assay type: functional; settings: pooled result: one value given for 2 cell lines, strains, targets or settings
A549 [33] = assay: Selectivity index, ratio of IC50 for human BJ cells to IC50 for human A549 cells; assay type: functional
Pseudomonas aeruginosa [34] = assay: Antimicrobial activity against Pseudomonas aeruginosa CCM 395 up to 200 uM after 24 to 48 hrs by broth microdilution method; assay type: functional, organism-based
Escherichia coli [35] = assay: Antimicrobial activity against Escherichia coli CCM 3954 up to 200 uM after 24 to 48 hrs by broth microdilution method; assay type: functional, organism-based
Candida tropicalis = assay: Antifungal activity against Candida tropicalis up to 200 uM after 24 to 48 hrs by broth microdilution method; assay type: functional, organism-based
[36] = Metal chelating activity of the compound assessed as formation of Ni2+ complex by UV-vis spectrometry; assay type: physicochemical
HCT-116 [37] = assay: Selectivity index, ratio of IC50 for human MRC5 cells to IC50 for human p53-/- HCT116 cells; assay type: functional
[38] = Metal chelating activity of the compound assessed as formation of Cu2+ complex by UV-vis spectrometry; assay type: physicochemical
CEM-DNR = assay: Selectivity index, ratio of IC50 for human MRC5 cells to IC50 for human CEM-DNR cells; assay type: functional
[39] = Metal chelating activity of the compound assessed as formation of Cr3+ complex by UV-vis spectrometry; assay type: physicochemical
Enterococcus faecalis = assay: Antimicrobial activity against Enterococcus faecalis CCM 4224 up to 200 uM after 24 to 48 hrs by broth microdilution method; assay type: functional, organism-based
Escherichia coli [40] = assay: Antimicrobial activity against multidrug-resistant Escherichia coli C/16702 up to 200 uM after 24 to 48 hrs by broth microdilution method; assay type: functional, organism-based
Nucleic Acid [41] = assay: Binding affinity to DNA (unknown origin) assessed as DNA intercalation by UV-visible spectrophotometry in presence of Fe3+; assay type: nucleic-acid assay
[42] = Cytostatic activity against human p53-/- HCT116 cells after 72 hrs by MTT assay; assay type: functional, cell-based; settings: HCT-116, 72 h; procedure, shortened: as §1
BJ [43] = assay: Cytostatic activity against human BJ cells after 72 hrs by MTT assay; assay type: ADME, cell-based; procedure, shortened: as §1

SMILES: O=C(N/N=C/c1cc(Cl)ccc1O)c1ccc2c3c(ccc2c1)N1Cc2c(ccc4cc(C(=O)N/N=C/c5cc(Cl)ccc5O)ccc24)N(C3)C1
- Activity (Nucleic Acid [1]): Active
- Activity (Nucleic Acid [2]): Active
- Activity [3]: Not Active
- Activity (Pichia kudriavzevii): inactive
- IC50 [4]: > 100 µM
- Activity [5]: Not Active
- Activity (Candida albicans): inactive
- Activity (Candida parapsilosis): inactive
- Activity [6]: Active
- Activity (Staphylococcus aureus [7]): inactive
- Ratio IC50 (BJ [8]): 1
- Ratio IC50 (BJ [9]): 1
- Activity (Nucleic Acid [10]): Active
- Activity (Staphylococcus aureus [11]): inactive
- Ratio IC50 (MRC5 [12]): 1
- Ratio IC50 (K562 [13]): 1
- Ratio IC50 (HCT-116 [14]): 1
- Activity [15]: Active
- IC50 [16]: > 100 µM
- IC50 (K562 [17]): > 100 µM
- Ratio IC50 (BJ [18]): 1
- Activity (Nucleic Acid [19]): inactive
- Activity (Nucleic Acid [20]): Active
- Ratio IC50 (A549 [21]): 1
- Ratio IC50 (BJ [22]): 1
- IC50 (A549 [23]): > 100 µM
- Activity [24]: Not Active
- IC50 (CCRF-CEM): 42.1 µM
- IC50 [25]: > 100 µM
- IC50 (MRC5 [26]): > 100 µM
- Activity (Pseudomonas aeruginosa [27]): inactive
- Activity [28]: Active
- Ratio IC50 (BJ [29]): 1
- Activity [30]: Not Active
- Activity [31]: inactive
- Ratio IC50 (BJ [32]): 2.4
- Ratio IC50 (A549 [33]): 1
- Activity (Pseudomonas aeruginosa [34]): inactive
- Activity (Escherichia coli [35]): inactive
- Activity (Candida tropicalis): inactive
- Activity [36]: Active
- Ratio IC50 (HCT-116 [37]): 1
- Activity [38]: Active
- Ratio IC50 (CEM-DNR): 1
- Activity [39]: Not Active
- Activity (Enterococcus faecalis): inactive
- Activity (Escherichia coli [40]): inactive
- Activity (Nucleic Acid [41]): Active
- IC50 [42]: > 100 µM
- IC50 (BJ [43]): > 100 µM

SMILES: O=C(N/N=C/c1cc([N+](=O)[O-])ccc1O)c1ccc2c3c(ccc2c1)N1Cc2c(ccc4cc(C(=O)N/N=C/c5cc([N+](=O)[O-])ccc5O)ccc24)N(C3)C1
- Activity (Nucleic Acid [1]): Active
- Activity (Nucleic Acid [2]): Active
- Activity [3]: Not Active
- Activity (Pichia kudriavzevii): inactive
- IC50 [4]: > 100 µM
- Activity [5]: Not Active
- Activity (Candida albicans): inactive
- Activity (Candida parapsilosis): inactive
- Activity [6]: Active
- Activity (Staphylococcus aureus [7]): inactive
- Ratio IC50 (BJ [8]): 0.9
- Ratio IC50 (BJ [9]): 0.9
- Activity (Nucleic Acid [10]): Active
- Activity (Staphylococcus aureus [11]): inactive
- Ratio IC50 (MRC5 [12]): 0.9
- Ratio IC50 (K562 [13]): 0.9
- Ratio IC50 (HCT-116 [14]): 0.9
- Activity [15]: Active
- IC50 [16]: > 100 µM
- IC50 (K562 [17]): > 100 µM
- Ratio IC50 (BJ [18]): 0.9
- Activity (Nucleic Acid [19]): inactive
- Activity (Nucleic Acid [20]): Active
- Ratio IC50 (A549 [21]): 0.9
- Ratio IC50 (BJ [22]): 0.9
- IC50 (A549 [23]): > 100 µM
- Activity [24]: Not Active
- IC50 (CCRF-CEM): > 100 µM
- IC50 [25]: > 100 µM
- IC50 (MRC5 [26]): 88.8 µM
- Activity (Pseudomonas aeruginosa [27]): inactive
- Activity [28]: Active
- Ratio IC50 (BJ [29]): 0.9
- Activity [30]: Not Active
- Activity [31]: inactive
- Ratio IC50 (BJ [32]): 0.9
- Ratio IC50 (A549 [33]): 0.9
- Activity (Pseudomonas aeruginosa [34]): inactive
- Activity (Escherichia coli [35]): inactive
- Activity (Candida tropicalis): inactive
- Activity [36]: Active
- Ratio IC50 (HCT-116 [37]): 0.9
- Activity [38]: Active
- Ratio IC50 (CEM-DNR): 0.9
- Activity [39]: Not Active
- Activity (Enterococcus faecalis): inactive
- Activity (Escherichia coli [40]): inactive
- Activity (Nucleic Acid [41]): Active
- IC50 [42]: > 100 µM
- IC50 (BJ [43]): > 100 µM
